Compound activity as filed in PubChem.
In the library only some 1.8% were active in any assay of this set; here they are far more common.
CHRM4 antagonist: human M4 muscarinic receptor antagonists, primary screen, CHO cells, Fluo-8 calcium fluorescence; CHO-hM4 cells, ACh EC80; inhibition, % at 3 µM; AID 624125, 2012; Muscarinic acetylcholine receptor M4 (Homo sapiens), P08173; 0.73% of 360,000 active;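 active means inhibition above its plate's cutoff, the mean inhibition of sample wells plus 3 SD, cut at about 27% in these data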;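 further: 0% = acetylcholine EC80 with DMSO and 100% = DMSO without agonist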
Target sequence (P08173 whole entry, looked up): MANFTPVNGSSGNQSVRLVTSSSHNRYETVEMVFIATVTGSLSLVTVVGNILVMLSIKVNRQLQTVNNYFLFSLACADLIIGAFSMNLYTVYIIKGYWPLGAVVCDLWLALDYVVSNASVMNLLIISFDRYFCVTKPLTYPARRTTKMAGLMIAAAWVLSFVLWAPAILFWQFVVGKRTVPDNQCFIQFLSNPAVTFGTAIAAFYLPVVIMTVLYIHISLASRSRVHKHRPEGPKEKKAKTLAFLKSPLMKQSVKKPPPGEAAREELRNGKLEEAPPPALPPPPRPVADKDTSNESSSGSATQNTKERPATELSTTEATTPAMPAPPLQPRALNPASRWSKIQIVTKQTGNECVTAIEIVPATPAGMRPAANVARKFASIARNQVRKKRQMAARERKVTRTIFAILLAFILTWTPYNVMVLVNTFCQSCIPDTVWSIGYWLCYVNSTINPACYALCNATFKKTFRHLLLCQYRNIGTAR
CHRM4 PAM: human M4 muscarinic receptor positive allosteric modulators, primary screen, CHO-K1 cells, Fluo-8 calcium fluorescence | Muscarinic acetylcholine receptor M4 (Homo sapiens), P08173 | CHO-K1 hM4/Gqi5, ACh EC20; 0% = ACh EC20, 100% = maximal ACh | activation, % at 3 µM | 0.4% of 360,000 active | AID 624126, 2012;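 active means activation above its plate's cutoff, the mean activation of sample wells plus 3 SD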
CHRM4 agonist: human M4 muscarinic receptor agonists, primary screen, CHO-K1 cells, Fluo-8 calcium fluorescence; Muscarinic acetylcholine receptor M4 (Homo sapiens), P08173; CHO-K1 hM4/Gqi5; vehicle 0%, full acetylcholine response 100%; activation, % at 3 µM; 0.14% of 360,000 active; AID 624127, 2012;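 active means activation above the run mean over all test wells plus 3 SD, cut at about 32% in these data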;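 further: peak over basal fluorescence ratio per well then scaled between controls; 0% = DMSO wells and 100% = acetylcholine at EC100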
M5 ag: human M5 muscarinic receptor agonists, primary screen, CHO-K1 cells, Fluo-8 calcium fluorescence; 0.19% of 360,000 active; activation, % at 3 µM; CHO-K1 hM5 cells; 0% DMSO wells, 100% maximal acetylcholine response; Muscarinic acetylcholine receptor M5 (Homo sapiens), P08912;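 active means activation above the run's mean over test compounds plus 3 SD, cut at about 23% in these data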;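 further: signal is peak over basal fluorescence ratio across the kinetic read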
M5 PAM: human M5 muscarinic receptor positive allosteric modulators, primary screen, CHO-K1 cells, Fluo-8 calcium fluorescence; CHO-K1 hM5, ACh EC20 PAM; 0% = ACh EC20, 100% = ACh EC100; activation, % at 3 µM; 0.3% of 360,000 active;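 active means activation above the run cutoff, the mean activation of all test compounds plus 3 SD, cut at about 18% in these data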
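system = human M5 receptor in CHO-K1 cells | reagent = EC20 acetylcholine as agonist stimulus | compound dosing = single-point, 3 µM nominal | incubation = Fluo-8 loading 80 min at 37 °C plus 30 min room temperature | detection = Fluo-8 calcium dye fluorescence, kinetic read | benchmarks = low control EC20 acetylcholine (0%), high control EC100 acetylcholine (100%)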
M5 antag: human M5 muscarinic receptor antagonists, primary screen, CHO cells, Fluo-8 calcium fluorescence; 0.59% of 360,000 active; inhibition, % at 3 µM; Muscarinic acetylcholine receptor M5 (Homo sapiens), P08912; CHO-hM5 cells, ACh EC80;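 active means inhibition above a per-plate cutoff, the mean of that plate's test compounds plus 3 SD, cut at about 27% in these data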;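 further: 0% = acetylcholine EC80 with DMSO and 100% = DMSO without agonist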
Active calls of the source: *.

SMILES | CHRM4 antagonist | CHRM4 PAM | CHRM4 agonist | M5 ag | M5 PAM | M5 antag
O=C(NC1CC1)c1cc(=S)[nH]c2ccccc12 | -10 | 3 | 2 | 0 | 3 | 3
CCCCOC(=O)C1CN(c2ccccc2)N=C1C(C)=O (stereo not given) | -18 | -1 | 1 | -9 | -11 | 10
O=C(NCCN1CCOCC1)N1c2ccccc2Sc2ccccc21 | 38* | -15 | 1 | -13 | -29 | 59*
O=C1Nc2ccccc2/C1=C/C(=O)c1cccs1 | 8 | -9 | 5 | 8 | 19* | 16
Cc1cc(/C=N/n2cnnc2)c(C)n1-c1ccc(OCc2ccc(Cl)cc2Cl)cc1 | 47* | -12 | 3 | -5 | -15 | 37*
CC1(c2ccc(OC(F)F)cc2)NC(=O)N(CC(=O)Nc2cccnc2Cl)C1=O (stereo not given) | 8 | -6 | 28 | 43* | -12 | 8
CNc1nc(NCc2ccccc2)c2ccccc2n1 | 2 | -5 | 6 | 1 | 1 | -6
Cc1nc(NS(=O)(=O)c2ccccc2)sc1NC(=O)OCCN(C)C | -1 | 2 | 1 | 27* | -17 | 2
COC(=O)C1CN(C(=O)COc2ccc(Cl)cc2C)c2ccccc2O1 (stereo not given) | 4 | 0 | 5 | -7 | -3 | 1
COc1ccccc1C(=O)Nc1ccccc1N1CCN(C(=O)c2ccc(Cl)cc2)CC1 | -3 | -9 | 11 | -3 | 0 | 7
OC1(c2cccs2)CN(c2ccc(Cl)cc2)C2=[N+]1CCCS2 (stereo not given) | -1 | 2 | 1 | -5 | 3 | 11
Cc1cc(NC(=O)CN2C(=O)NC3(CCCCCC3)C2=O)ccc1Br | 11 | -3 | 1 | 2 | -2 | 7
CCn1nc(C(=O)OCC(=O)N2CC(=O)Nc3ccccc32)c2ccccc2c1=O | -6 | 23* | 0 | -1 | 5 | -6
CSCC[C@@H](CO)NC(=O)[C@H]1O[C@@H](n2ccc(N)nc2=O)[C@H](O)[C@@H]1O | -5 | 0 | 0 | 3 | 6 | 2
O=[N+]([O-])c1c(Nc2ccc(O)cc2)cc(Cl)c2nonc12 | 78* | -8 | -2 | -8 | -10 | 43*
COc1c(/C=N/NC(=O)c2ccncc2)c(CCN(C)C(C)=O)cc2c1OCO2 | -8 | 1 | 3 | 4 | 0 | -3
COc1ccccc1N1C(=O)c2ccc(C(=O)Nc3ccccc3O)cc2C1=O | 30* | 12 | 21 | 7 | 4 | 33*
CC(=O)c1cccc(NC(=O)c2ccc(Br)o2)c1 | 29* | 16 | 2 | -1 | 1 | 4
Cc1csc(NC(=O)CCC(=O)N(CC(=O)NC2CCCC2)Cc2ccccc2)n1 | -4 | 0 | 8 | 0 | 5 | -3
Cc1cccc(N(C)c2cc(-c3ccc(F)cc3)nc3ccnn23)c1 | 3 | -7 | -1 | 0 | 1 | -5
CCOC(=O)C1=C(c2ccccc2)NC(=O)NC1c1ccc(O)c(OCC)c1 (stereo not given) | 0 | 3 | 1 | -3 | -2 | 8
CC(C)n1c(=O)[nH]c2ccccc21 | 2 | 1 | 1 | 1 | -2 | -1
CCn1cc(C(=O)NCCCN2CC(C)CC(C)C2)c(=O)c2cc(S(=O)(=O)N(C)C3CCCCC3)ccc21 (stereo not given) | 33* | -14 | 0 | -10 | 1 | 1
Cc1ccc(NC2CCCN(C(=O)C3CCCCC3)C2)cc1C (stereo not given) | 6 | -2 | 0 | 3 | 21* | -14
C[C@H]1CN([C@@H](C)CO)C(=O)c2cc(NC(=O)C3CCCCC3)ccc2O[C@H]1CN(C)C(=O)Nc1ccc2c(c1)OCO2 | 6 | 0 | 2 | 1 | -5 | 17
SMILES | CHRM4 antagonist | CHRM4 PAM | CHRM4 agonist | M5 ag | M5 PAM | M5 antag
Cc1cc(NC(=O)COC(=O)C2CCCN2C(=O)c2cccs2)no1 (stereo not given) | -7 | 2 | 2 | -1 | 32* | -12
O=C1/C(=C/c2ccc(N3CCOCC3)o2)SC(=Nc2ccccc2)N1CCc1c[nH]c2ccccc12 | 42* | -20 | 6 | 12 | 2 | 13
CC1CN(c2ccccn2)C(C)CN1C(=S)Nc1ccccc1 (stereo not given) | -10 | 0 | 1 | -2 | 3 | 6
O=C1C(=C(c2ccccc2)N2CCOCC2)Cc2ccccc21 | 3 | -3 | 1 | -1 | 3 | 1
COc1ccc(N(Cc2nnc3n2CCCCC3)C(=O)Nc2ccccc2)cc1 | 2 | 1 | 1 | 2 | 3 | 6
CCOC(=O)C(=O)Nc1nnc(Cc2ccc(OC)c(OC)c2)s1 | 9 | 7 | -1 | 1 | 4 | -1
COc1cccc(CNC(=O)CCN2C(=O)[C@@H]3Cc4ccccc4CN3C2=O)c1 | -27 | 20* | 2 | -4 | 0 | -3
C[C@]12CCC(=O)C=C1CCC1C2CC[C@@]2(C)C1CCC21OCCO1 (stereo not given in full) | -1 | 1 | 2 | 6 | -5 | -6
CCOc1ccc(CCNC(=O)CCNC(=O)c2ccco2)cc1OCC | -8 | 19* | 1 | -4 | 4 | 7
O=C(CN1CCCC(O)C1)N1c2ccccc2Sc2ccc(C(F)(F)F)cc21 (stereo not given) | 65* | -20 | 1 | -11 | -16 | 41*
CC(C)N(CC#CC(O)(c1ccccc1)c1ccccc1)CCO | 42* | -18 | 1 | -10 | -19 | 42*
COc1ccc(C)cc1NC(=O)CSc1nnc(-c2cc(C)[nH]n2)n1N | -4 | 2 | -1 | -3 | 2 | -6
CCn1c(C)c(C(C)=O)c(N2CCN(C(c3ccccc3)c3ccccc3)CC2)nc1=S | 29* | -20 | 11 | -7 | -20 | 25
CCN(CCCc1ccccc1)CCCc1ccccc1 | 89* | -18 | 1 | -1 | -18 | 35*
c1ccc(C2[C@H]3CN(CC4CCCCC4)[C@H](c4ccccc4)C34CC2(c2cccnc2)C4)cc1 (stereo not given in full) | 31* | -13 | 2 | -13 | -32 | 16
